Assay results: ChEMBL document CHEMBL1157486, “2-Substituted-16-ene-22-thia-1alpha,25-dihydroxy-26,27-dimethyl-19-norvitamin D3 analogs: Synthesis, biological evaluation, and crystal structure” (Bioorg Med Chem, 2008)
Several values for one entry are separate records, joined by “and”; a condition that tells them apart may be missing. Equal values may be shown once.

Legend:
[1] = target: T1, Vitamin D3 receptor (Rattus norvegicus) (UniProt P13053); experiment: Displacement of [3H]1-alpha,25-(OH)2D3 from rat recombinant VDR expressed in Escherichia coli BL21 (DE3)
T1 sequence (whole entry): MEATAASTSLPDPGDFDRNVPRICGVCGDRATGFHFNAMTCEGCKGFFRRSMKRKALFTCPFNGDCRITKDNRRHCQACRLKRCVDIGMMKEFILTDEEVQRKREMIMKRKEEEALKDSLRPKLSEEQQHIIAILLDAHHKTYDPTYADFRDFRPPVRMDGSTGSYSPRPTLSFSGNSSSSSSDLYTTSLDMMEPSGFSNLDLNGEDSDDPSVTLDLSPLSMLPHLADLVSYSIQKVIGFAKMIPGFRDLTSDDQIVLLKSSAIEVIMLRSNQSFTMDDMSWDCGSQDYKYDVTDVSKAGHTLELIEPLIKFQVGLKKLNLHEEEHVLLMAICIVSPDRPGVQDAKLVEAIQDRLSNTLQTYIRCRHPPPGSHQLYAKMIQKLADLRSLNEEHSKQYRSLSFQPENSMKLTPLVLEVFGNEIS
In short: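 Rat VDR-LBD lysate (sonicated cells) diluted ~1000-fold in 50 mM Tris pH 7.5 with 100 mM KCl, 5 mM DTT, 0.5% CHAPS and BSA 100 µg/mL. Ligand in EtOH preincubated 1 h at room temperature, then [3H]1α,25-(OH)2D3 (~5000 dpm) added for 18 h at 4 °C. Free ligand removed with dextran-coated charcoal, and bound fraction counted by scintillation. At least twice in duplicate.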

[2] = target: Vitamin D3 receptor (Homo sapiens) (UniProt P11473); experiment: Increase in human VDR-mediated transcriptional activity in african green monkey COS7 cells after 24 hrs by luciferase assay
Bone marrow cell = experiment: Effect on osteoclast formation in ddY mouse bone marrow cells co cultured with […] after 7 days
[3] = Mus musculus, ddY, Bone marrow cell, 168 h

Row | Activity [1] | EC50 [2] [nM] | SMILES | other results
1 | 4% |  | CCC(O)(CC)CCS[C@H](C)C1=CC[C@H]2/C(=C/C=C3C[C@@H](O)C[C@H](O)C3)CCC[C@]12C | 
2 | 8% |  | CCC(O)(CC)CCCS[C@H](C)C1=CC[C@H]2/C(=C/C=C3C[C@@H](O)C[C@H](O)C3)CCC[C@]12C | 
3 |  | 0.12 | [H][C@@]12CC=C([C@@H](C)SCC(O)(CC)CC)[C@@]1(C)CCC/C2=C\C=C1\C[C@@H](O)[C@@](C)(O)[C@H](O)C1 (stereo partly specified) | 
4 |  | 1.9 | CCC(O)(CC)CSC(C)C1=CCC2/C(=C/C=C3/C[C@@H](O)[C@](C)(O)[C@H](O)C3)CCC[C@]12C (stereo partly specified) | 
5 | 100% |  | C=C1/C(=C\C=C2/CCC[C@]3(C)[C@@H]([C@H](C)CCCC(C)(C)O)CC[C@@H]23)C[C@@H](O)C[C@@H]1O [CALCITRIOL] | EC50 (Bone marrow cell; [3]): 2 nM
6 |  | 0.017 | CCC(O)(CC)CSC(C)C1=CCC2/C(=C/C=C3\C[C@@H](O)[C@](C)(O)[C@H](O)C3)CCC[C@]12C (stereo partly specified) | 
7 | 12% and 0.5% |  | CCC(O)(CC)CS[C@H](C)C1=CC[C@H]2/C(=C/C=C3C[C@@H](O)C(C)(O)[C@H](O)C3)CCC[C@]12C (stereo partly specified) | 
8 | 6% |  | CCC(O)(CC)CS[C@H](C)C1=CC[C@H]2/C(=C/C=C3C[C@@H](O)C[C@H](O)C3)CCC[C@]12C | 
9 |  | 0.115 | [H][C@@]12CC=C([C@@H](C)SCC(O)(CC)CC)[C@@]1(C)CCC/C2=C\C=C1\C[C@@H](O)[C@H](OCCO)[C@H](O)C1 (stereo partly specified) | EC50 (Bone marrow cell; bone marrow cell): 0.43 nM
10 |  | 0.026 | CCC(O)(CC)CSC(C)C1=CCC2/C(=C/C=C3C[C@@H](O)C(=CCO)[C@H](O)C3)CCC[C@]12C (stereo partly specified) [listing 1 of 2 here] | 
11 |  | 0.085 | CCC(O)(CC)CSC(C)C1=CCC2/C(=C/C=C3C[C@@H](O)C(=CCO)[C@H](O)C3)CCC[C@]12C (stereo partly specified) [listing 2 of 2 here] | 

The remaining lines, values behind:

Row | SMILES | Activity [1] | EC50 [2] [nM] | other results
12 | CCC(O)(CC)CSC(C)C1=CCC2/C(=C/C=C3C[C@@H](O)C(C)(O)[C@H](O)C3)CCC[C@]12C (stereo partly specified) | 18% and 1% |  | 
13 | CCC(O)(CC)CS[C@H](C)C1=CC[C@H]2/C(=C/C=C3C[C@@H](O)C(=CCO)[C@H](O)C3)CCC[C@]12C [listing 1 of 2 here] |  | 0.029 | 
14 | CCC(O)(CC)CCCS[C@@H](C)C1=CC[C@H]2/C(=C/C=C3C[C@@H](O)C[C@H](O)C3)CCC[C@]12C | 100% |  | 
15 | CCC(O)(CC)CS[C@@H](C)C1=CC[C@H]2/C(=C/C=C3C[C@@H](O)C[C@H](O)C3)CCC[C@]12C | 60% |  | 
16 | CCC(O)(CC)CCS[C@@H](C)C1=CC[C@H]2/C(=C/C=C3C[C@@H](O)C[C@H](O)C3)CCC[C@]12C | 100% |  | 
17 | [H][C@@]12CC=C([C@@H](C)SCC(O)(CC)CC)[C@@]1(C)CCC/C2=C\C=C1/C[C@@H](O)[C@@](C)(O)[C@H](O)C1 (stereo partly specified) |  | 4.5 | 
18 | CCC(O)(CC)CSC(C)C1=CCC2/C(=C/C=C3/C[C@@H](O)[C@H](OCCO)[C@H](O)C3)CCC[C@]12C (stereo partly specified) |  | 0.027 | EC50 (Bone marrow cell; bone marrow cell): 0.04 nM
19 | CCC(O)(CC)CS[C@H](C)C1=CC[C@H]2/C(=C/C=C3C[C@@H](O)C(=CCO)[C@H](O)C3)CCC[C@]12C [listing 2 of 2 here] |  | 0.2 | 
20 | CCC(O)(CC)CSC(C)C1=CCC2/C(=C/C=C3\C[C@@H](O)[C@H](OCCO)[C@H](O)C3)CCC[C@]12C (stereo partly specified) |  | 0.0021 | EC50 (Bone marrow cell; [3]): 0.035 nM
21 | [H][C@@]12CC=C([C@@H](C)SCC(O)(CC)CC)[C@@]1(C)CCC/C2=C\C=C1/C[C@@H](O)[C@H](OCCO)[C@H](O)C1 (stereo partly specified) |  | 0.024 | EC50 (Bone marrow cell; [3]): 0.22 nM
